In one data set the test system is C. freundii (MDR). Kind of data set: MIC assay. Type of data set: cell-based. As to conditions: Gram-negative. The essentials:
(§1)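 Broth microdilution: test compound dissolved in physiological saline, two-fold serially diluted across wells (50 μL broth each). 50 μL bacterial suspension added (1.0 × 10⁶ CFU/mL). Incubation 16 h at 37 °C with constant agitation. MIC read visually together with absorbance at 600 nm. Each sample run in triplicate.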

The test system of another data set is A. baumannii (MDR). Nature of the data set: MIC assay. Type of data set: cell-based. The note with it: Gram-negative. The essentials:
as §1

Another data set relates to E. aerogenes (MDR). Kind of data set: MIC assay. Type of data set: cell-based. As to conditions: Gram-negative. The essentials: as §1
In the next data set the test system is E. coli ATCC 25922. Kind of data set: MIC assay. The note with it: E. coli ATCC 25922, Gram-negative. It is filed as cell-based. In short, it runs like this: as §1
The test system of another data set is B. subtilis ATCC 6633. Kind of data set: MIC assay. Type of data set: cell-based. The note with it: B. subtilis ATCC 6633, Gram-positive. In short, it runs like this:
as §1

The next data set relates to S. aureus (MDR). Nature of the data set: MIC assay. It is filed as cell-based. The note with it: Gram-positive. The essentials:
as §1

Another data set in a line: Plasma stability by HPLC. Type of data set: in vitro ADME. The note with it: human, human plasma 25 % (v/v). The essentials: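 An 8 mM aqueous stock of peptide (1 mL) was added to 3 mL of 25 % (v/v) human plasma and incubated at 37 °C with agitation, sampling from 0–48 h and up to 14 days. Each sample was quenched with an equal volume of 90 % acetonitrile/10 % TFA, cooled to 4 °C and spun at 10000 rpm for 10 min. Supernatant was quantified by HPLC against standard curves (0.0625–8 mM). Triplicates.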

For the next data set, the system named is Gram-positive bacteria. Kind of data set: Geometric mean of MICs and selectivity index, Gram-positive bacteria. Type of data set: cell-based. As to conditions: geometric mean of MICs.
A further data set concerns all bacteria tested. Kind of data set: Geometric mean of MICs and selectivity index, all bacteria. It is filed as cell-based. As to conditions: geometric mean of MICs against all bacteria. In short, it runs like this: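 Geometric mean of the broth-microdilution MICs (μM) across all bacterial strains tested. It serves as the denominator of the selectivity index, SI = HC₅₀ (μM) / GM.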

Another data set can be described thus: Cytotoxicity assay. It is filed as cell-based, human. In short, it runs like this:
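293T human embryonic kidney cells were seeded and grown 24 h, then exposed for 24 h to a concentration series of test compound in DMEM. CCK-8 reagent was added for 2 h at 37 °C, and absorbance was read at 450 nm. Five replicates per sample.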

The subject of another data set is Gram-negative bacteria. Nature of the data set: Geometric mean of MICs and selectivity index, Gram-negative bacteria. Type of data set: cell-based. The note with it: geometric mean of MICs.
Data set [1] relates to human red blood cells (hRBCs). Nature of the data set: Hemolytic assay. As to conditions: median hemolytic concentration, 5 % hRBCs, 1 h, 37 °C. Type of data set: cell-based. The essentials: (§2)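 Human erythrocytes from heparinised blood, washed three times in PBS (centrifuged 1800 rpm, 4 °C, 5 min), used as a 5 % (v/v) suspension. Peptide two-fold dilutions in PBS, final 0.78–50 μM. Incubation 1 h at 37 °C, then 3000 rpm for 5 min; supernatant hemoglobin read at A405. Controls: PBS (0 %) and 1 % Triton X-100 (100 %). Five replicates; HC₅₀ derived as median hemolytic concentration.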

A short description of a further data set: Hemolytic assay. It is filed as cell-based, human. In short, it runs like this:
as §2

For data set [2] the following is noted: commercially available antimicrobial peptide drug; cited from earlier work.

These results are taken from publication PMC12627342 (Journal of Advanced Research, 2025).

Consider “Ac-GLRKMLRKFMNKIKR-NH2 [P-α-06, Ac-GLRKMLRKFMNKIKR-NH2]”, for which the MIC against C. freundii (MDR) amounted to 6.25 µM; in the data set with A. baumannii (MDR), 12.5 µM; in the data set with E. aerogenes (MDR) it was 25 µM; with E. coli ATCC 25922, 12.5 µM; in the data set with B. subtilis ATCC 6633, 6.25 µM; in the data set with S. aureus (MDR) it was 12.5 µM.
For the substance “Ac-GLRKVLRKFVNKIKR-NH2 [P-α-01, Ac-GLRKVLRKFVNKIKR-NH2]”, the MIC is 6.25 µM in the data set with C. freundii (MDR); 12.5 µM against A. baumannii (MDR); 50 µM with E. aerogenes (MDR); 12.5 µM in the data set with E. coli ATCC 25922; 6.25 µM with B. subtilis ATCC 6633; 25 µM against S. aureus (MDR).
On to “Ac-GLRKILRKFINKIKR-NH2 [P-α-03, Ac-GLRKILRKFINKIKR-NH2]”, for which the MIC was found to be 6.25 µM in the data set with C. freundii (MDR); 6.25 µM with A. baumannii (MDR); 12.5 µM in the data set on E. aerogenes (MDR); 3.125 µM in the data set on E. coli ATCC 25922; 3.125 µM in the data set with B. subtilis ATCC 6633; 6.25 µM in the data set with S. aureus (MDR).
With “Ac-GLFKFLRKFFNFIKR-NH2 [P-γ, Ac-GLFKFLRKFFNFIKR-NH2]”, the MIC with C. freundii (MDR) is 50 µM; in the data set on A. baumannii (MDR), 12.5 µM; in the data set on E. aerogenes (MDR), 50 µM; against E. coli ATCC 25922, 12.5 µM; against B. subtilis ATCC 6633, 12.5 µM; in the data set on S. aureus (MDR), 50 µM.
With “Ac-GLRKALRKFANKIKR-NH2 [P-α-05, Ac-GLRKALRKFANKIKR-NH2]”, the minimum inhibitory concentration (MIC) amounted to 50 µM in the data set on C. freundii (MDR); 50 µM against A. baumannii (MDR); 50 µM with E. aerogenes (MDR); 50 µM in the data set on E. coli ATCC 25922; 25 µM in the data set with B. subtilis ATCC 6633; 50 µM with S. aureus (MDR).
As for “Ac-GLRKLLRKFLNKIKR-NH2 [P-α-04, Ac-GLRKLLRKFLNKIKR-NH2]”, the minimum inhibitory concentration (MIC) in the data set on C. freundii (MDR) was 3.125 µM; in the data set on A. baumannii (MDR), 6.25 µM; with E. aerogenes (MDR) it was 6.25 µM; against E. coli ATCC 25922, 3.125 µM; with B. subtilis ATCC 6633 it was 3.125 µM; against S. aureus (MDR) it was 3.125 µM. For the same substance, the half-life at 2 mM in the data set “Plasma stability by HPLC” was 17.4 h. The “GM+” value with Gram-positive bacteria is 3.13 µM. In the data set with all bacteria tested, this substance returned a GMall of 3.94 µM. This substance displayed a CC50 in “Cytotoxicity assay” of 193 µM. This substance yielded a GM- with Gram-negative bacteria of 4.42 µM. Further, the HC50 in data set [1] was >1000 µM.
Consider “Ac-GLWKWLRKFWNKIKR-NH2 [P-β-02, Ac-GLWKWLRKFWNKIKR-NH2]”, for which the minimal inhibitory concentration (MIC) against C. freundii (MDR) was found to be 12.5 µM; against A. baumannii (MDR), 12.5 µM; in the data set with E. aerogenes (MDR) it was 25 µM; with E. coli ATCC 25922, 12.5 µM; in the data set on B. subtilis ATCC 6633, 6.25 µM; with S. aureus (MDR), 25 µM.
With “Ac-GLRKFLRKFFNKIKR-NH2 [P-α, Ac-GLRKFLRKFFNKIKR-NH2]”, the minimum inhibitory concentration (MIC) was 6.25 µM in the data set on C. freundii (MDR); 6.25 µM in the data set with A. baumannii (MDR); 12.5 µM in the data set on E. aerogenes (MDR); 6.25 µM in the data set on E. coli ATCC 25922; 6.25 µM against B. subtilis ATCC 6633; 6.25 µM in the data set on S. aureus (MDR). In the data set “Plasma stability by HPLC”, the half-life at 2 mM is 15.3 h. In addition, the “GM+” value in the data set with Gram-positive bacteria is 6.25 µM. The GMall in the data set on all bacteria tested stood at 7.02 µM. Besides, in the data set on Gram-negative bacteria, the GM- is 14.87 µM. This substance came in with a hemolysis at 50 µM in “Hemolytic assay” of 1.5%.
For the substance “Ac-GLFKFLRKFFNKIKR-NH2 [P-β, Ac-GLFKFLRKFFNKIKR-NH2]”, the minimal inhibitory concentration (MIC) in the data set with C. freundii (MDR) is 6.25 µM; in the data set on A. baumannii (MDR), 6.25 µM; in the data set with E. aerogenes (MDR), 12.5 µM; against E. coli ATCC 25922, 6.25 µM; with B. subtilis ATCC 6633 it was 6.25 µM; against S. aureus (MDR) it was 6.25 µM. Further, the “GM+” value in the data set on Gram-positive bacteria amounted to 6.25 µM. The substance also gave a GMall in the data set with all bacteria tested of 7.02 µM. This substance also yielded a CC50 in the data set “Cytotoxicity assay” of 28.2 µM. This substance also yielded a GM- in the data set with Gram-negative bacteria of 7.43 µM. This substance also showed a 50% haemolytic concentration (HC50) in data set [1] of 136.69 µM.
For the substance Polymyxin B [reference compound], the minimum inhibitory concentration (MIC) with A. baumannii (MDR) was 0.78 µM; in the data set with E. coli ATCC 25922, 0.78 µM; in the data set with B. subtilis ATCC 6633, 1.56 µM; with S. aureus (MDR) it was 25 µM.
For the substance polymyxin E, the half-life in data set [2] is reported as 0.39 h.
